# Source: PubChem BioAssay
# Sampled rows, rich in hits. Any-hit rate of the full collection: about 4.1%.
# TbMetRS inhib: Trypanosoma brucei MetRS inhibition | purified T. brucei MetRS, ATP depletion, Kinase-Glo luminescence | inhibition, % at 11.9 µM | hit rate 0.4% among 360,000;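 active = inhibition above a per-plate cutoff of the control wells' mean inhibition plus 3 SD, cut at about 5.5% in these data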;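 note: 0% = DMSO wells median and 100% = median of wells with control inhibitor compound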
#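 Dosing: 11.9 µM single point; system: parasite MetRS enzyme; technique: luminescence of leftover ATP; times: 15 min enzyme-compound preincubation, 2 h reaction, 10 min detection, 25 °C; replicates: each compound tested once; read-out basis: percent inhibition relative to median high and low control wells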
# AHR activator: activates the human aryl hydrocarbon receptor. P35869. AHR-responsive luciferase reporter cells, luminescence. activation, % at 5 µM. hit rate 2.5% among 320,000. AID 2796; in the data active = activation above about 47%;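 note: 0% = vehicle wells and 100% = reference agonist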
# Efflux pump mplx: blocks antifungal efflux pumps in multiplex yeast assay; hit rate 0.44% among 330,000; S. cerevisiae Candida pump triplex, Nile Red efflux; inhibition, % at 10 µM;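 active = plate passing quality check with inhibition over a set limit, or well fluorescence over plate mean plus 4 SD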;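 note: Nile Red retained in pooled yeast measured as flow cytometry median fluorescence; 0% = buffer negative control and 100% = Enniatin B positive control; higher means more Nile Red kept so more efflux inhibition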
# H9c2 TAG inh: inhibitors of triacylglycerol accumulation | inhibition, % at 12.5 µM | H9c2 cells, Nile Red lipid (TAG) fluorescence; cells loaded with 200 µM oleic acid | hit rate 0.66% among 230,000;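 active = pattern-corrected inhibition of lipid staining of at least 50% with the nuclear-stain viability signal not falling by more than 50%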;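 note: 0% = DMSO wells and 100% = triacsin C control wells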
# SMARCA2 activ: SMARCA2 function activation, primary screen; MG213 cells, MMTV-luciferase reporter, dexamethasone, overnight; activation, % at 9.1 µM; hit rate 1% among 370,000; in the data active = activation above about 7.8%;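 note: 0% = vehicle wells and 100% = reference activator wells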
# Tb MetRS conf: Trypanosoma brucei MetRS inhibition confirmed; hit rate 93% among 1,400; inhibition, % at 11.9 µM; T. brucei MetRS enzyme, luminescence (ATP depletion); shares compounds with TbMetRS inhib; in the data active = inhibition above about 7%
# Jurkat tox: counter-screen for T. brucei MetRS inhibitors: Jurkat cell cytotoxicity. inhibition, % at 8.3 µM. shares compounds with TbMetRS inhib. AID 624413. hit rate 12% among 1,400. Jurkat cells viability, ATP luminescence; in the data active = inhibition above about 15%;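 note: 0% = vehicle and 100% = reference inhibitor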
# TbMetRS FP orth: orthogonal test for Trypanosoma brucei MetRS inhibitors | shares compounds with TbMetRS inhib | purified T. brucei MetRS, fluorescence polarization | inhibition, % at 11.9 µM | hit rate 44% among 1,400 | AID 651607; in the data active = inhibition above about 17%;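 note: 0% = vehicle wells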
# Numbers without * were called inactive; nt = not tested or not shown.
SMILES,TbMetRS inhib,AHR activator,Efflux pump mplx,H9c2 TAG inh,SMARCA2 activ,Tb MetRS conf,Jurkat tox,TbMetRS FP orth
COc1cccc(CNC(=O)C2CCN(c3nc(OC)nc(OC)n3)CC2)c1,nt,nt,nt,nt,-7.2,nt,nt,nt
COc1ccc(NC(=O)C/C(C)=N/NC(=O)c2cnccn2)cc1,-0.4,11.1,-0.1,14.8,3.9,nt,nt,nt
C/C(=C1/SC(=S)N(CCC(=O)O)C1=O)c1ccc(O)cc1,25.9*,1.8,0.4,-11.7,-1.1,64.1*,2.5,24.5*
COc1ccc(C(=O)Nc2cc(C)on2)cc1[N+](=O)[O-],0.0,-0.2,0.2,-4.3,0.7,nt,nt,nt
CC(CNC(=S)Nc1cc(F)cc(F)c1)CSc1ccc(Cl)cc1 (stereo not drawn),12.8*,2.1,0.1,-17.2,-6.1,24.8*,2.2,27.5*
O=C1[C@@H]2Cc3c([nH]c4ccccc34)C(c3cccc(Br)c3)N2C(=O)CN1C1CCN(Cc2ccccc2)CC1 (stereo partly drawn),41.4*,15.8,0.0,nt,-4.9,54.1*,5.1,27.8*
Cn1c(NCc2cccc(Br)c2)nc2ccccc21,40.2*,26.9,0.0,-4.5,1.8,52.9*,8.5,29.1*
COc1cccc(C2c3[nH]c4ccccc4c3C[C@H]3C(=O)N(C4CC4)CC(=O)N23)c1 (stereo partly drawn),15.9*,2.4,0.0,nt,-2.7,29.9*,8.3,21.7*
Cc1cc2c(nc1C)CCCN2Cc1ccccc1C(F)(F)F,nt,nt,nt,nt,0.0,nt,nt,nt
O=C(Cc1c[nH]c2ccccc12)Nc1ccc(Nc2cccnc2)c(-c2ccc(-c3ccccc3)cc2F)c1,nt,nt,nt,nt,-3.3,nt,nt,nt
Cc1cccnc1NC(=O)Nc1cccc(C(F)(F)F)c1,-0.7,4.1,-0.1,17.0,-2.2,nt,nt,nt
O=C(NCCc1nc2ccccc2[nH]1)c1ccc(Cl)c([N+](=O)[O-])c1,94.3*,6.1,-0.1,13.1,-2.1,99.6*,6.3,97.2*
COc1cc(C#Cc2c(-c3cncn3C)n(C)c3ccc(-c4ccc(CN5CCOCC5)cc4)cc23)cc(OC)c1,0.4,18.0,0.2,4.6,1.0,nt,nt,nt
O=C(CSc1nc2ncc(Cl)cc2[nH]1)NC1CCS(=O)(=O)C1 (stereo not drawn),6.2*,7.9,-0.3,-10.0,-3.7,21.7*,-6.6,5.0
COc1ccc(/C=C/C(=O)OCC(=O)Nc2cc3oc4ccccc4c3cc2OC)cc1,nt,4.0,-0.1,nt,3.9,nt,nt,nt
CCN1C(=O)C(CC(=O)Nc2ccc(OC)cc2)N(CCc2ccccc2)C1=S (stereo not drawn),43.3*,5.4,-0.1,8.3,-4.0,40.2*,1.1,25.4*
Cc1nn(C(=O)c2cc3sccc3[nH]2)c(C)c1C,9.2*,70.8*,-0.2,nt,1.2,16.7*,-7.1,6.4
Nc1cc(C(=O)OCC(=O)NCCCc2ccccc2)ccc1Cl,9.0*,3.6,-0.1,nt,-2.4,17.6*,-8.9,7.3
COC(=O)[C@]12C[C@H](CC(=O)NCC34CC5CC(CC(C5)C3)C4)C(=O)N(Cc3ccccc3)C1=C[C@H](C(C)C)O[C@@H]2C1CC1,nt,nt,nt,nt,-2.9,nt,nt,nt
O=C(C(=O)N1CCN(c2ccccc2F)CC1)c1c[nH]c2ccccc12,7.3*,-0.8,-0.1,-13.3,3.8,10.8*,6.4,2.9
O=C(NCCN1CCC(Cc2ccccc2)CC1)C1CCCN(S(=O)(=O)c2ccc(Br)s2)C1 (stereo not drawn),nt,nt,nt,nt,-6.4,nt,nt,nt
O=C(N[C@H](Cc1ccccc1)C(=O)NCCCc1ccccc1)[C@H]1O[C@@H](n2ccc(=O)[nH]c2=O)[C@H](O)[C@@H]1O,nt,nt,nt,nt,0.1,nt,nt,nt
O=C(NCc1nc2ccccc2[nH]1)c1ccc([N+](=O)[O-])cc1,52.2*,2.6,-0.1,14.6,-1.4,74.5*,1.7,39.5*
CSc1nc2ccccc2n1CC(=O)Nc1cc(C(F)(F)F)ccc1N1CCOCC1,12.9*,0.5,0.1,-18.7,-3.5,20.8*,11.8,11.3
NC1(N2SC(S)=C3CCCC=C32)CCCCC1,nt,nt,nt,nt,-1.6,nt,nt,nt
C=CCn1c(NC(=O)c2ccccc2Cl)c(C#N)c2nc3ccccc3nc21,6.8*,11.7,0.1,23.8,-3.3,0.4,-1.7,6.2
CCCCCCCCC1=NCCc2c1[nH]c1ccccc21,49.4*,36.1,0.1,nt,-1.3,70.4*,32.7*,47.3*
COc1ccc(CNCC#Cc2ccc(C(F)(F)F)cc2)c(OC)c1,nt,nt,nt,nt,-4.8,nt,nt,nt
CC(C)CNC(=O)OCc1cn(Cc2ccc(F)cc2F)nn1,nt,nt,nt,nt,-0.4,nt,nt,nt
